# System: Fibroblast
# Experiment: Multiplex assay against human fibroblast
# Assay type: toxicity, cell-based
# Outline: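 Live cells were stained at seeding with Hoechst33342, BioTracker Green Microtubule Cytoskeleton Dye, MitoTracker Red and Annexin V Alexa Fluor 680, then imaged on a CQ1 microscope at 37°C and 5% CO2 after compound addition. CellPathfinder machine-learning gating split cells into Hoechst high-intensity objects or normal cells. Normal cells were split into healthy, pyknosed or fragmented nuclei, and pyknosed cells into mitotic or apoptotic. Tubulin, mitochondrial-mass and membrane-permeability phenotypes are per cents of healthy-nucleus cells.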
# [1] = 12 h, 1 µM, compound concentration 1 uM, replicate 1
# [2] = 12 h, 1 µM, compound concentration 1 uM, replicate 2
# [3] = 12 h, 10 µM, compound concentration 10 uM, replicate 1
# [4] = 12 h, 10 µM, compound concentration 10 uM, replicate 2
# [5] = 24 h, 1 µM, compound concentration 1 uM, replicate 1
# [6] = 24 h, 1 µM, compound concentration 1 uM, replicate 2
# [7] = 24 h, 10 µM, compound concentration 10 uM, replicate 1
# [8] = 24 h, 10 µM, compound concentration 10 uM, replicate 2
# [9] = 48 h, 1 µM, compound concentration 1 uM, replicate 1
# [10] = 48 h, 1 µM, compound concentration 1 uM, replicate 2
# [11] = 48 h, 10 µM, compound concentration 10 uM, replicate 1
# [12] = 48 h, 10 µM, compound concentration 10 uM, replicate 2
compound,measurement,setting,value
CN1CCN2c3ccccc3Cc3ccccc3C2C1.Cl (stereo unspecified) [MIANSERIN HYDROCHLORIDE],Population Apoptotic (%),[1],55%
same,Population Fragmented Nuclei (%),[1],28%
same,Population Healthy Nuclei (%),[1],56%
same,Population Hoechst High Intensity Objects (%),[1],2%
same,Population Membrane Permeable-Phenotype (%),[1],1%
same,Population Mitochondria Different-Phenotype (%),[1],0%
same,Population Mitotic Cells (%),[1],45%
same,Population Normal (%),[1],97%
same,Population Pyknosed Nuclei (%),[1],14%
same,Population Tubulin-Different-Phenotype (%),[1],31%
same,Total Cell Count,[1],138
same,Population Apoptotic (%),[2],38%
same,Population Fragmented Nuclei (%),[2],27%
same,Population Healthy Nuclei (%),[2],50%
same,Population Hoechst High Intensity Objects (%),[2],4%
same,Population Membrane Permeable-Phenotype (%),[2],12%
same,Population Mitochondria Different-Phenotype (%),[2],5%
same,Population Mitotic Cells (%),[2],61%
same,Population Normal (%),[2],95%
same,Population Pyknosed Nuclei (%),[2],22%
same,Population Tubulin-Different-Phenotype (%),[2],56%
same,Total Cell Count,[2],119
same,Population Apoptotic (%),[3],55%
same,Population Fragmented Nuclei (%),[3],15%
same,Population Healthy Nuclei (%),[3],68%
same,Population Hoechst High Intensity Objects (%),[3],5%
same,Population Membrane Permeable-Phenotype (%),[3],1%
same,Population Mitochondria Different-Phenotype (%),[3],3%
same,Population Mitotic Cells (%),[3],44%
same,Population Normal (%),[3],94%
same,Population Pyknosed Nuclei (%),[3],15%
same,Population Tubulin-Different-Phenotype (%),[3],14%
same,Total Cell Count,[3],126
same,Population Apoptotic (%),[4],33%
same,Population Fragmented Nuclei (%),[4],24%
same,Population Healthy Nuclei (%),[4],48%
same,Population Hoechst High Intensity Objects (%),[4],6%
same,Population Membrane Permeable-Phenotype (%),[4],3%
same,Population Mitochondria Different-Phenotype (%),[4],7%
same,Population Mitotic Cells (%),[4],66%
same,Population Normal (%),[4],93%
same,Population Pyknosed Nuclei (%),[4],27%
same,Population Tubulin-Different-Phenotype (%),[4],40%
same,Total Cell Count,[4],116
same,Population Apoptotic (%),[5],52%
same,Population Fragmented Nuclei (%),[5],32%
same,Population Healthy Nuclei (%),[5],55%
same,Population Hoechst High Intensity Objects (%),[5],2%
same,Population Membrane Permeable-Phenotype (%),[5],0%
same,Population Mitochondria Different-Phenotype (%),[5],2%
same,Population Mitotic Cells (%),[5],47%
same,Population Normal (%),[5],97%
same,Population Pyknosed Nuclei (%),[5],12%
same,Population Tubulin-Different-Phenotype (%),[5],29%
same,Total Cell Count,[5],143
same,Population Apoptotic (%),[6],36%
same,Population Fragmented Nuclei (%),[6],30%
same,Population Healthy Nuclei (%),[6],50%
same,Population Hoechst High Intensity Objects (%),[6],3%
same,Population Membrane Permeable-Phenotype (%),[6],6%
same,Population Mitochondria Different-Phenotype (%),[6],1%
same,Population Mitotic Cells (%),[6],63%
same,Population Normal (%),[6],96%
same,Population Pyknosed Nuclei (%),[6],19%
same,Population Tubulin-Different-Phenotype (%),[6],53%
same,Total Cell Count,[6],119
same,Population Apoptotic (%),[7],61%
same,Population Fragmented Nuclei (%),[7],14%
same,Population Healthy Nuclei (%),[7],73%
same,Population Hoechst High Intensity Objects (%),[7],5%
same,Population Membrane Permeable-Phenotype (%),[7],0%
same,Population Mitochondria Different-Phenotype (%),[7],1%
same,Population Mitotic Cells (%),[7],38%
same,Population Normal (%),[7],95%
same,Population Pyknosed Nuclei (%),[7],11%
same,Population Tubulin-Different-Phenotype (%),[7],11%
same,Total Cell Count,[7],120
same,Population Apoptotic (%),[8],48%
same,Population Fragmented Nuclei (%),[8],31%
same,Population Healthy Nuclei (%),[8],47%
same,Population Hoechst High Intensity Objects (%),[8],4%
same,Population Membrane Permeable-Phenotype (%),[8],10%
same,Population Mitochondria Different-Phenotype (%),[8],5%
same,Population Mitotic Cells (%),[8],52%
same,Population Pyknosed Nuclei (%),[8],20%
same,Population Tubulin-Different-Phenotype (%),[8],53%
same,Total Cell Count,[8],127
same,Population Apoptotic (%),[9],78%
same,Population Fragmented Nuclei (%),[9],35%
same,Population Healthy Nuclei (%),[9],55%
same,Population Hoechst High Intensity Objects (%),[9],2%
same,Population Membrane Permeable-Phenotype (%),[9],0%
same,Population Mitochondria Different-Phenotype (%),[9],2%
same,Population Mitotic Cells (%),[9],21%
same,Population Normal (%),[9],97%
same,Population Pyknosed Nuclei (%),[9],9%
same,Population Tubulin-Different-Phenotype (%),[9],35%
same,Total Cell Count,[9],151
same,Population Apoptotic (%),[10],46%
same,Population Fragmented Nuclei (%),[10],36%
same,Population Healthy Nuclei (%),[10],51%
same,Population Hoechst High Intensity Objects (%),[10],3%
same,Population Membrane Permeable-Phenotype (%),[10],3%
same,Population Mitochondria Different-Phenotype (%),[10],10%
same,Population Mitotic Cells (%),[10],53%
same,Population Normal (%),[10],96%
same,Population Pyknosed Nuclei (%),[10],11%
same,Population Tubulin-Different-Phenotype (%),[10],50%
same,Total Cell Count,[10],116
same,Population Apoptotic (%),[11],57%
same,Population Fragmented Nuclei (%),[11],15%
same,Population Healthy Nuclei (%),[11],71%
same,Population Hoechst High Intensity Objects (%),[11],5%
same,Population Membrane Permeable-Phenotype (%),[11],0%
same,Population Mitochondria Different-Phenotype (%),[11],2%
same,Population Mitotic Cells (%),[11],42%
same,Population Normal (%),[11],94%
same,Population Pyknosed Nuclei (%),[11],12%
same,Population Tubulin-Different-Phenotype (%),[11],16%
same,Total Cell Count,[11],115
same,Population Apoptotic (%),[12],38%
same,Population Fragmented Nuclei (%),[12],29%
same,Population Healthy Nuclei (%),[12],55%
same,Population Hoechst High Intensity Objects (%),[12],3%
same,Population Membrane Permeable-Phenotype (%),[12],10%
same,Population Mitochondria Different-Phenotype (%),[12],1%
same,Population Mitotic Cells (%),[12],61%
same,Population Normal (%),[12],96%
same,Population Pyknosed Nuclei (%),[12],14%
same,Population Tubulin-Different-Phenotype (%),[12],37%
same,Total Cell Count,[12],125
